Activity calls are given as the source filed them. The calls are words filed in the database; no cut-off is given here.

Data on 7 compounds can be found in ChEMBL document CHEMBL1124636, “3,4-Dihydro-2H-1-benzopyran-2-carboxylic acids and related compounds as leukotriene antagonists” (J Med Chem, 1989).

In series [1] the test system is Cavia porcellus. Nature of the series: In vivo guinea pig bronchoconstriction against leukotriene B4 (when administered at a concentration of 1%, by aerosol); Not active. The note with it: Lung.
In series [2] the test system is Cavia porcellus. Nature of the series: (§1) Inhibition of leukotriene D4 induced bronchoconstriction in anesthetized guinea pigs after aerosol administration as 1% solution. Type of series: functional, organism-based. The procedure, abridged: (§2)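 Guinea pigs given propranolol 0.1 mg/kg iv 5 min before 5-min ultrasonic nebulizer exposure to aqueous, NaOH-neutralized drug (% w/v) or distilled water, breathing spontaneously. LTD4 50 µg/kg iv 30 s after exposure; tracheal pressure change.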

Series [3] relates to Cavia porcellus. Kind of series: Duration of action of leukotriene E4 as time for inhibition to decrease to 40%, compound administered at a concentration of 1%,for 5 min by aerosol. It counts as ADME, organism-based. The note with it: guinea pig, in vivo, inhaled_or_intranasal. Summed up:
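Aerosol guinea pig bronchoconstriction with LTE4 challenge; drug given as 1% nebulized solution for 5 min. Duration taken as time for inhibition to fall to 40%.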

Series [4] concerns Cavia porcellus. Kind of series: Activity against histamine induced bronchoconstriction in guinea pig, no significant inhibition when compound dose (10 mg/kg) given intravenously; Not active. Type of series: functional, organism-based.
Series [5] deals with Cavia porcellus. The series is described as §1. It counts as functional. The procedure, abridged:
as §2

Series [6] is filed under the species Cavia porcellus. Nature of the series: In vitro activity to inhibit SRS-A induced contraction of guinea pig ileum.
Series [7] relates to Cavia porcellus. Nature of the series: Activity against platelet activating factor in guinea pig, no significant inhibition when compound dose (10 mg/kg) given intravenously; Not active. Type of series: functional, organism-based.
Series [8] has as its system Cavia porcellus. Nature of the series: Duration of action of leukotriene D4 as time for inhibition to decrease to 40%, compound was administered at a dose of 10 mg/kg. More on the design: dose 10 mg/kg. The settings on record: guinea pig, in vivo. It counts as ADME, organism-based. The procedure, abridged: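 Intravenous guinea pig bronchoconstriction with LTD4 challenge; drug 10 mg/kg iv. Duration taken as time for inhibition to fall to 40%.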

In series [9] the test system is Cavia porcellus. Nature of the series: In vivo guinea pig bronchoconstriction against leukotriene C4 when administered at a concentration of 1%, by aerosol; NS means no significant inhibition. It counts as functional, organism-based. The note with it: Lung.
The subject of series [10] is Cavia porcellus. Nature of the series: Activity against platelet activating factor in guinea pig (when administered at a concentration of 1%, by aerosol); Not active. Type of series: functional, organism-based.
The subject of series [11] is Cavia porcellus. Kind of series: In vivo guinea pig bronchoconstriction against leukotriene D4 when administered a compound dose (mg/kg) intravenously. It counts as functional. The note with it: Lung, iv, read-out: ID50 (the source's name). Summed up:
(§3)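 Male Hartley guinea pigs, 400–600 g, urethane 2 g/kg ip, jugular cannula, propranolol 0.1 mg/kg iv 5 min before challenge, succinylcholine 1.2 mg/kg iv, ventilated. Vehicle or drug iv 30 s before LTD4 25 µg/kg iv; tracheal pressure change.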

Series [12] deals with Dual specificity calcium/calmodulin-dependent 3',5'-cyclic nucleotide phosphodiesterase 1A (Bos taurus, UniProt P14100). Nature of the series: Inhibition of bovine heart Phosphodiesterase 1A.
Series [13] deals with Cavia porcellus. Nature of the series: Activity against histamine induced bronchoconstriction in guinea pig (when administered at a concentration of 1%, by aerosol); Not active. It counts as functional, organism-based.
The species entered for series [14] is Cavia porcellus. Nature of the series: In vitro activity to inhibit leukotriene D4 induced contraction of guinea pig trachea. The note with it: read-out: pA2 (converted). Type of series: functional. Summed up:
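Guinea pig tracheal smooth muscle contracted by LTD4; pA2 and Schild slope reported.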

Series [15] deals with Cavia porcellus. Kind of series: In vivo guinea pig bronchoconstriction against leukotriene C4 when administered a compound dose (mg/kg) intravenously. Type of series: functional. The settings on record: Lung, iv, read-out: ID50 (the source's name).
For series [16], the system named is Cavia porcellus. Kind of series: Time taken for inhibition of antigen induced bronchoconstriction in guinea pig to decrease to 40%, compound administered at a concentration of 1%, for 5 min by aerosol. Type of series: organism-based. The settings on record: in vivo, inhaled_or_intranasal. The procedure, abridged:
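Aerosol guinea pig bronchoconstriction with antigen challenge; drug given as 1% nebulized solution for 5 min. Duration taken as time for inhibition to fall to 40%.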

The subject of series [17] is Cavia porcellus. Kind of series: Inhibition of leukotriene D4 induced bronchoconstriction in anesthetized guinea pigs after intravenous administration. The settings on record: read-out: ID50 (the source's name). It counts as functional. Summed up:
as §3

In series [18] the test system is Cavia porcellus. Kind of series: Duration of action of leukotriene E4 as time for inhibition to decrease to 40%, compound was administered at a dose of 10 mg/kg. Type of series: ADME, organism-based. The settings on record: guinea pig, in vivo. More on the design: dose 10 mg/kg. Summed up: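 Intravenous guinea pig bronchoconstriction with LTE4 challenge; drug 10 mg/kg iv. Duration taken as time for inhibition to fall to 40%.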

Series [19] has as its system Cavia porcellus. Kind of series: In vivo guinea pig bronchoconstriction against leukotriene E4 when administered a compound dose(mg/kg) intravenously. It counts as functional. The settings on record: Lung, iv, read-out: ID50 (the source's name).
In series [20] the test system is Cavia porcellus. Nature of the series: Inhibitory activity to inhibit arachidonic acid induced bronchoconstriction (when administered at a concentration of 1%, by aerosol); Not active. It counts as functional, organism-based.
In series [21] the test system is Cavia porcellus. Nature of the series: Duration of action of leukotriene D4 as time for inhibition to decrease to 40%, when compound was administered at a concentration of 1%, for 5 min by aerosol. It counts as ADME, organism-based. The settings on record: guinea pig, in vivo, inhaled_or_intranasal. Summed up: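 Aerosol guinea pig bronchoconstriction with LTD4 challenge; drug given as 1% nebulized solution for 5 min. Duration taken as time for inhibition to fall to 40%.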

Series [22] deals with Cavia porcellus. Kind of series: Inhibition of leukotriene D4 induced bronchoconstriction in anesthetized guinea pigs after intravenous administration at a dose of 10 mg/kg. It counts as functional. The procedure, abridged:
as §3

The species entered for series [23] is Cavia porcellus. Nature of the series: In vitro activity to inhibit SRS-A induced contraction of guinea pig ileum. This is another data set of the same source.
Series [24] concerns the target T1, Cysteinyl leukotriene receptor 1 (Cavia porcellus, UniProt Q2NNR5).
T1 sequence (Q2NNR5 whole entry): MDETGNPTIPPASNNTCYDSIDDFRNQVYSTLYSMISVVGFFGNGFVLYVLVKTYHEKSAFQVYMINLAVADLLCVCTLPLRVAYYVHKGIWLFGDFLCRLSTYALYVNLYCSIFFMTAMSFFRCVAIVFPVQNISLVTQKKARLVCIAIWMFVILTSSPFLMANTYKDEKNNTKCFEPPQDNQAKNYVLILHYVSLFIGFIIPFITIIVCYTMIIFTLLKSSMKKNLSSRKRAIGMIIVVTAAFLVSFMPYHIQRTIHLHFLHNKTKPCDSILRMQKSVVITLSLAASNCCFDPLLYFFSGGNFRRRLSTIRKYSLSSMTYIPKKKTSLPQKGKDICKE
Nature of the series: In vitro activity to inhibit binding of [3H]- leukotriene D4 to receptor sites in guinea pig lung membrane. Type of series: cell membranes. Summed up:
(§4)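 Lung from male Hartley guinea pigs (400–500 g), homogenized in sucrose/Tris pH 7.5 with protease inhibitors; 30000g membrane pellet in 10 mM PIPES pH 7.5, 50 mM NaCl. Binding: Tyrode, 0.1% BSA, 1 mM glycine, 1 mM cysteine, 3.5 nM [3H]LTD4, 100–200 µg protein, 20 °C, 30 min; glass-fiber filtration. Nonspecific with 10^-6 M LTD4. Triplicate screen at 10 µM; IC50 by linear regression.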

Series [25] addresses T2, Cysteinyl leukotriene receptor 1 (Cavia porcellus) (UniProt Q2NNR5).
T2 sequence (whole entry): T1 sequence (Q2NNR5 whole entry)
The settings on record: Lung, 10 uM.

The target of series [26] is T1, Cysteinyl leukotriene receptor 1. Kind of series: Inhibitory activity of compound to block binding of [3H]leukotriene D4 to Cysteinyl leukotriene D4 receptor sites in homogenized guinea pig lung. The procedure, abridged:
as §4

Series [27] addresses T2, Cysteinyl leukotriene receptor 1 (Cavia porcellus). Kind of series: (§5) Inhibition of leukotriene D4 induced bronchoconstriction in anesthetized guinea pigs after intravenous administration at a dose of 1 mg/kg. It counts as organism-based. On the set-up: dose 1 mg/kg.
Series [28] shares this target. Nature of the series: Inhibitory activity of compound to block binding of radiolabeled leukotriene D4 to receptor sites in homogenized guinea pig lung at 10 uM. The procedure, abridged: as §4
A further series is filed under the species Rattus norvegicus. Kind of series: Inhibitory activity to inhibit Inophore-induced arachidonic acid metabolism (inhibition of LTB4 formation) in rat. It counts as functional, organism-based. The procedure, abridged: (§6)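 Rat peritoneal macrophages adhered 90 min at 37 °C, labeled with [14C]arachidonic acid 90 min, washed. Compound 30 min at 37 °C, then A23187 0.5 µM for 20 min. LTB4 and PGE2 in medium by radioimmunoassay.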

Series [29] can be described thus: Inhibitory activity to inhibit Inophore-induced arachidonic acid metabolism (inhibition of PGE-2 formation) in rat. Type of series: functional. Summed up:
as §6

Series [30] concerns Cysteinyl leukotriene receptor (Cavia porcellus). Nature of the series: Inhibitory activity to block binding of [3H]leukotriene D4 to LTD4 receptor sites in homogenized guinea pig lung at 10 uM.
Series [31] has as its system Cavia porcellus. Described as §5. It counts as functional.

Dual specificity calcium/calmodulin-dependent 3',5'-cyclic nucleotide phosphodiesterase 1A, sequence (P14100 whole entry): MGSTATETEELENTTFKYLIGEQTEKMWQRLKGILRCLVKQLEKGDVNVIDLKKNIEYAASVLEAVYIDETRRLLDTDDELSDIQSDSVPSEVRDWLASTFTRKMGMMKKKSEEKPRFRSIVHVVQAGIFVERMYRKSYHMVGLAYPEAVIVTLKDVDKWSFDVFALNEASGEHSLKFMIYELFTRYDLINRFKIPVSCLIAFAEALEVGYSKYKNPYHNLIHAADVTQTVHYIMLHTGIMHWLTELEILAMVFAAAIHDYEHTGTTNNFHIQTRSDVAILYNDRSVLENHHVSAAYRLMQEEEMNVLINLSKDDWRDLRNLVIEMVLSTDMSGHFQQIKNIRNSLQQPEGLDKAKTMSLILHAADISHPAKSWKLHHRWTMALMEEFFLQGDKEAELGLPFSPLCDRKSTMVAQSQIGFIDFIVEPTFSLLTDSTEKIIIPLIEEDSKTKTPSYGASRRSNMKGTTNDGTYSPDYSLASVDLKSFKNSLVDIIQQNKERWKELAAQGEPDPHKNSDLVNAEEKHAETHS

For the compound `CCCc1c(OCC(O)COc2ccc3c(=O)cc(C(=O)O)oc3c2CCC)ccc(C(C)=O)c1O` (stereo not drawn) [FPL-55712], the inhibition result in the series on Cavia porcellus [1], in the series with Cavia porcellus [4], with Cavia porcellus [7], in the series on Cavia porcellus [9], in the series on Cavia porcellus [10] and in the series with Cavia porcellus [13] was “inactive” in each case. Also, the inhibition result with Cavia porcellus [20] is “inactive”. Moreover, the IC50 turned out to be 0.5 % conc with Cavia porcellus [2], 50 nM in the series listed under Cavia porcellus [6] and 40000 nM in [12]. Besides, the Duration in the series with Cavia porcellus [3] stood at 50 min; in the series with Cavia porcellus [8] it was 6 min; with Cavia porcellus [16] it was 270 min; in the series on Cavia porcellus [18], 6 min; in the series on Cavia porcellus [21], 60 min. In the series on Cavia porcellus [5], this compound yielded an Inhibition of 64%. Also, the ED50 was 2 mg/kg with Cavia porcellus [11], 6 mg/kg in the series with Cavia porcellus [15], 2 mg/kg in the series on Cavia porcellus [17] and 1 mg/kg in the series on Cavia porcellus [19]. The Kb in the series listed under Cavia porcellus [14] is 1000 nM. Further, the inhibition in vivo at 10 mg/kg in the series on Cavia porcellus [22] was 92%.

In the case of `CCCc1c(OCCCCCOc2cc3c(cc2C(C)=O)CC[C@H](C(=O)O)O3)ccc(C(C)=O)c1O`, in the series listed under Cavia porcellus [6], the IC50 was 100 nM. Further, the ED50 in the series on Cavia porcellus [11] was determined as 4 mg/kg; in the series on Cavia porcellus [15] it was 6 mg/kg. For the same compound, the Kb in the series filed under Cavia porcellus [14] is 794 nM.

Consider `CCCc1c(OCCCCCOc2cc3c(cc2C(C)=O)CC[C@@H](C(=O)O)O3)ccc(C(C)=O)c1O`, for which the values for the ED50 with Cavia porcellus [11] and with Cavia porcellus [15] were 3 mg/kg and 4 mg/kg, respectively. For the same compound, the Kb in the series listed under Cavia porcellus [14] is 631 nM. Moreover, the results for the IC50 (in the series listed under Cavia porcellus [23]; in series [24]) were 60 nM and 5000 nM, respectively.

In turn, `CCCc1c(OCCCCCOc2cc3c(cc2C(C)=O)CCC(CCC)(C(=O)O)O3)ccc(C(C)=O)c1O` (stereo not drawn) had an inhibition in series [25] of 70%. Further, the figures for the IC50 (with Cavia porcellus [2]; in [26]) were 0.9 % conc and 2000 nM, respectively. In the series with Cavia porcellus [5], this compound registered an Inhibition of 51%. Further, the ED50 in the series with Cavia porcellus [17] is 8 mg/kg. This compound came in with an inhibition in vivo at 10 mg/kg with Cavia porcellus [22] of 56%.

For the compound `CCCc1c(OCCCCCOc2cc3c(cc2C(C)=O)CCC(C(=O)O)O3)ccc(C=O)c1O` (stereo not drawn), the inhibition in series [27] and in series [28] was 0% in each case.

Take `COc1ccc2c(c1)c(CC(=O)O)c(C)n2C(=O)c1ccc(Cl)cc1` [INDOMETHACIN]: the IC50 came out at 60000 nM in the series listed under Rattus norvegicus and 100 nM in [29].

`CCCc1c(OCCCCCOc2cc3c(cc2C(C)=O)CCC(c2nnn[nH]2)O3)ccc(C(C)=O)c1O` (stereo not drawn): the inhibition in series [30] is 60%. For the same compound, the inhibition in vivo at 1 mg/kg with Cavia porcellus [31] worked out at 0%.

What is called inhibition is the change of the read-out against control, counted positive when it falls. The Inhibition is how much of the control response was suppressed. Higher therefore signals strong suppression. As a reminder, the inhibition in vivo is the share of the control response that was lost under treatment. High values mean a response far below the control, low ones a response near the control.
